Measurements taken from ChEMBL document CHEMBL1144474, “Synthesis and anti-HIV-1 activity evaluation of 5-alkyl-2-alkylthio-6-(arylcarbonyl or alpha-cyanoarylmethyl)-3,4-dihydropyrimidin-4(3H)-ones as novel non-nucleoside HIV-1 reverse transcriptase inhibitors” (J Med Chem, 2007).

Legend:
[1] = Selectivity index, CC50 for MT4 cells/IC50 for HIV1 3B; assay type: functional
Method in brief: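 Ratio of CC₅₀ in uninfected MT-4 cells to IC₅₀ against HIV-1 IIIB cytopathogenicity in MT-4 cells. Both values come from the 4-day, 37 °C MTT read-out, run in parallel.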

[2] = test system: Human immunodeficiency virus 1; assay: Antiviral activity against wild type HIV1 3B in MT4 cells after 4 days by MTT method; assay type: functional, organism-based; details: Human immunodeficiency virus 1, 3B, MT4, 96 h
Method in brief: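 MT-4 cells at 1 × 10⁵ cells/mL infected with HIV-1 IIIB (titrated as CCID₅₀) at MOI 0.02, then plated right away into serial compound dilutions (DMSO stocks, 50 mM or higher). After 4 days at 37 °C, viable cells were counted by MTT. IC₅₀ is the concentration giving 50% protection from viral cytopathogenicity.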

[3] = Cytotoxicity against MT4 cells after 4 days by MTT method; assay type: cell-based; details: human
Method in brief: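 Uninfected MT-4 cells were run in parallel with the infected cultures across a range of compound concentrations (DMSO stocks, 50 mM or higher). After 4 days at 37 °C, viability was read by MTT. CC₅₀ is the concentration that cuts normal cell viability by 50%.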

[4] = test system: Human immunodeficiency virus 1; assay: Antiviral activity against HIV1 3B in human PBMC assessed by measuring p24 antigen production after 7 days by ELISA; assay type: functional, organism-based; details: Human immunodeficiency virus 1, 3B, 168 h
Method in brief: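 Donor PBMCs were isolated by density centrifugation, stimulated with PHA for 3 days and washed in PBS. Cells (2 × 10⁵/200 µL) were plated in serial compound dilutions and infected with HIV at 1000 CCID₅₀ per mL. On day 4, medium was partly replaced with fresh medium containing compound. p24 antigen in the supernatant was measured by ELISA on day 7.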

[5] = Cytotoxicity against mock-infecected human PBMC; assay type: cell-based; details: mock-infected PBMC
[6] = Selectivity index, CC50 for PBMC/IC50 for HIV1 3B; assay type: functional

IC50 [4] [µM] | SMILES | Ratio CC50/IC50 [1] | IC50 [2] [µM] | CC50 at 96 h [3] [µM] | CC50 [5] [µM] | Ratio CC50/IC50 [6]
 | Cc1c(Sc2ccccc2)n(COCCO)c(=O)[nH]c1=O [HEPT] | 80 |  |  |  | 
 | CCc1c(C(=O)c2cccc3ccccc23)nc(SC(C)C)[nH]c1=O | 26 | 6.79 | 179 |  | 
 | CCc1c(C(=O)c2ccc3ccccc3c2)nc(SCc2ccccc2)[nH]c1=O | <=3 | ≥ 60.8 | 157 |  | 
 | COc1ccc(CSc2nc(C(C#N)c3cccc4ccccc34)c(C(C)C)c(=O)[nH]2)cc1 (stereo unspecified) | <1 | > 2.09 | 2.09 |  | 
 | CCSc1nc(C(=O)c2cccc3ccccc23)cc(=O)[nH]1 | 6 | 37.6 | 242 |  | 
 | CCc1c(C(C#N)c2cccc3ccccc23)nc(SC2CCCC2)[nH]c1=O (stereo unspecified) | 293 | 0.18 | 51.9 |  | 
 | Cc1c(C(C#N)c2ccccc2)nc(SC2CCCC2)[nH]c1=O (stereo unspecified) | 9 | 6.34 | 59 |  | 
0.99 | Cc1c(C(C#N)c2cccc3ccccc23)nc(SCC(=O)c2ccccc2)[nH]c1=O (stereo unspecified) | 1500 | 0.09 | 164 | 69.9 | 70
 | CC(C)c1c(C(C#N)c2cccc3ccccc23)nc(SC2CCCC2)[nH]c1=O (stereo unspecified) | 5 | 1.34 | 7.32 |  | 
 | CCc1c(C(C#N)c2cccc3ccccc23)nc(SCC(=O)c2ccc(Cl)cc2)[nH]c1=O (stereo unspecified) | <=3 | ≥ 35.7 | 117 |  | 
 | CCc1c(C(=O)c2ccccc2)nc(SC2CCCC2)[nH]c1=O | 13 | 4.69 | 60.4 |  | 
 | CCSc1nc(C(C#N)c2cccc3ccccc23)c(CC)c(=O)[nH]1 (stereo unspecified) | 103 | 1.17 | 122 |  | 
 | CCSc1nc(C(=O)c2cccc3ccccc23)c(CC)c(=O)[nH]1 | 7 | 27.8 | 197 |  | 
 | COc1ccc(CSc2nc(C(C#N)c3ccccc3)c(C(C)C)c(=O)[nH]2)cc1 (stereo unspecified) | 8 | 3.53 | 26.8 |  | 
 | CCc1c(C(C#N)c2ccccc2)nc(SCc2ccc([N+](=O)[O-])cc2)[nH]c1=O (stereo unspecified) | 26 | 1.33 | 34.2 |  | 
 | Cc1c(C(C#N)c2cccc3ccccc23)nc(SC2CCCC2)[nH]c1=O (stereo unspecified) | 61 | 0.8 | 49.4 |  | 
1.66 | CCc1c(C(C#N)c2cccc3ccccc23)nc(SC(C)C)[nH]c1=O (stereo unspecified) | >1400 | 0.24 | > 344 | > 68.9 | >41
 | Cc1ccnc2c1NC(=O)c1cccnc1N2C1CC1 [NEVIRAPINE] | >800 | 0.25 | > 200 |  | 
 | CCSc1nc(C(=O)c2ccccc2)cc(=O)[nH]1 | <1 | > 247 | 247 |  | 

IC50 [4] [µM] | SMILES | Ratio CC50/IC50 [1] | IC50 [2] [µM] | CC50 at 96 h [3] [µM] | CC50 [5] [µM] | Ratio CC50/IC50 [6]
 | C=CCSc1nc(C(=O)c2cccc3ccccc23)c(CC)c(=O)[nH]1 | 12 | 16.9 | 210 |  | 
 | C=CCSc1nc(C(C#N)c2cccc3ccccc23)c(CC)c(=O)[nH]1 (stereo unspecified) | >585 | 0.58 | > 346 |  | 
 | Cc1c(C(C#N)c2cccc3ccccc23)nc(SCC(=O)c2ccc(Cl)cc2)[nH]c1=O (stereo unspecified) | 32 | 4.71 | 148 |  | 
 | Cc1c(C(C#N)c2ccccc2)nc(SC(C)C)[nH]c1=O (stereo unspecified) | 4600 | 0.002 | 10.8 |  | 
 | O=C(c1cc(=O)[nH]c(SC2CCCC2)n1)c1cccc2ccccc12 | <1 | > 21 | 21 |  | 
 | CC(C)c1c(C(=O)c2cccc3ccccc23)nc(SC2CCCC2)[nH]c1=O | 2 | 10.9 | 24.7 |  | 
 | C#CCSc1nc(C(C#N)c2cccc3ccccc23)c(CC)c(=O)[nH]1 (stereo unspecified) | 10 | 4.85 | 48 |  | 
 | Cc1c(C(C#N)c2ccccc2)nc(SCC(=O)c2ccccc2)[nH]c1=O (stereo unspecified) | 7 | 7.28 | 53.8 |  | 
 | N#CC(c1cc(=O)[nH]c(SC2CCCC2)n1)c1cccc2ccccc12 (stereo unspecified) | <1 | > 22.8 | 22.8 |  | 
 | CCc1c(C(C#N)c2c(Cl)cccc2Cl)nc(SCc2ccc([N+](=O)[O-])cc2)[nH]c1=O (stereo unspecified) | 11 | 2.22 | 23.5 |  | 
 | O=C(CSc1nc(C(=O)c2cccc3ccccc23)cc(=O)[nH]1)c1ccccc1 |  | > 304 | > 304 |  | 
 | Cc1c(C(=O)c2ccccc2)nc(SC(C)C)[nH]c1=O | 128 | 2.05 | 263 |  | 
 | C#CCSc1nc(C(=O)c2cccc3ccccc23)c(C)c(=O)[nH]1 | <1 | > 124 | 124 |  | 
 | CCc1c(C(=O)c2cccc3ccccc23)nc(SCc2ccccc2)[nH]c1=O |  | > 312 | > 312 |  | 
 | C#CCSc1nc(C(C#N)c2cccc3ccccc23)c(C)c(=O)[nH]1 (stereo unspecified) | 17 | 2.7 | 46.1 |  | 
 | CCc1c(C(C#N)c2ccccc2)nc(SC(C)C)[nH]c1=O (stereo unspecified) | 91 | 0.64 | 58 |  | 
 | CC(C)Sc1nc(C(C#N)c2cccc3ccccc23)cc(=O)[nH]1 (stereo unspecified) | 82 | 0.66 | 53.2 |  | 
 | COc1ccc(CSc2nc(C(C#N)c3c(Cl)cccc3Cl)c(C(C)C)c(=O)[nH]2)cc1 (stereo unspecified) | <1 | > 23.5 | 23.5 |  | 
 | CCc1c(C(C#N)c2cccc3ccccc23)nc(SCc2ccc([N+](=O)[O-])cc2)[nH]c1=O (stereo unspecified) | 20 | 1.25 | 24.5 |  | 
